In ChEMBL document CHEMBL5252669, “Semisynthetic blasticidin S ester derivatives show enhanced antibiotic activity” (RSC Med Chem, 2023):
Values after ≈ are worked out from the molar mass of the structure shown. Active and inactive are the calls of the source. The calls are words filed in the database; no cut-off is given here.

Experiments:
[1] = Selectivity index, ratio of CC50 for human MRC5 cells to IC50 for Acinetobacter baumannii ATCC 17978; assay type: toxicity; details: read-out: Ratio CC50/IC50
[2] = Selectivity index, ratio of CC50 for human MRC5 cells to IC50 for Klebsiella pneumoniae ATCC 29665; assay type: toxicity; details: read-out: Ratio CC50/IC50
[3] = tested on: Klebsiella pneumoniae; assay: Antibacterial activity against Klebsiella pneumoniae ATCC 29665 incubated for 16 hrs by broth microdilution method; assay type: functional, organism-based; details: for IC50: ATCC 29665, 16 h; for MIC: ATCC 29665, time 16 hrs
[4] = tested on: Pseudomonas aeruginosa; assay: Antibacterial activity against MexAB-OprM deleted Pseudomonas aeruginosa incubated for 16 hrs by broth microdilution method; assay type: functional, organism-based; details: for IC50: 16 h; for MIC: time 16 hrs
[5] = Selectivity index, ratio of CC50 for human MRC5 cells to IC50 for vancomycin-resistant Enterococcus; assay type: toxicity; details: read-out: Ratio CC50/IC50
[6] = Selectivity index, ratio of CC50 for human MRC5 cells to IC50 for Enterococcus faecalis ATCC 29212; assay type: toxicity; details: read-out: Ratio CC50/IC50
[7] = tested on: Candida albicans; assay: Antifungal activity against Candida albicans incubated for 16 hrs by broth microdilution method; assay type: functional
[8] = Cytotoxicity against human MRC5 cells incubated for 24 hrs by MTS assay; assay type: toxicity, cell-based
How it was run: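 MRC-5 lung fibroblasts seeded 5000 per well; medium replaced with compound 16–192 μg mL−1 or matching 1:1 methanol:water vehicle; 24 h, then MTS 3–4 h; absorbance 490 nm; viability relative to untreated cells, normalized to vehicle; CC50 from two independent assays in duplicate, mean ± SD.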

[9] = tested on: Staphylococcus aureus; assay: Antibacterial activity against methicillin resistant Staphylococcus aureus ATCC 43300 incubated for 16 hrs by broth microdilution method; assay type: functional, organism-based; details: for IC50: ATCC 43300, 16 h; for MIC: ATCC 43300, time 16 hrs
How it was run: (§1)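 Cation-adjusted Mueller-Hinton broth microdilution. Overnight cultures from single colonies were diluted to OD600 0.004. Final compound range was 256–2 μg mL−1 in 1:1 methanol/water vehicle, with doxycycline and vehicle controls. Plates were incubated 16 h at 37 °C. OD600 was normalized to controls, and MIC was the lowest concentration inhibiting >90% growth. Two biological replicates in duplicate; reported as a range.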

[10] = Selectivity index, ratio of CC50 for human MRC5 cells to IC50 for MexAB-OprM deleted Pseudomonas aeruginosa; assay type: toxicity; details: read-out: Ratio CC50/IC50
[11] = tested on: Enterococcus; assay: Antibacterial activity against vancomycin-resistant Enterococcus incubated for 20 hrs by broth microdilution method
[12] = Selectivity index, ratio of CC50 for human MRC5 cells to IC50 for NorA deleted Staphylococcus aureus; assay type: toxicity; details: read-out: Ratio CC50/IC50
[13] = Selectivity index, ratio of CC50 for human MRC5 cells to IC50 for methicillin resistant Staphylococcus aureus; assay type: toxicity; details: read-out: Ratio CC50/IC50
[14] = Selectivity index, ratio of CC50 for human MRC5 cells to IC50 for Staphylococcus aureus; assay type: toxicity; details: read-out: Ratio CC50/IC50
[15] = tested on: Enterococcus faecalis; assay: Antibacterial activity against Enterococcus faecalis ATCC 29212 incubated for 20 hrs by broth microdilution method; details: ATCC 29212, 20 h
[16] = tested on: Staphylococcus aureus; assay: Antibacterial activity against wild type Staphylococcus aureus 8810 incubated for 16 hrs by broth microdilution method; assay type: functional, organism-based; details: for IC50: Staphylococcus aureus, 8810, 16 h; for MIC: Staphylococcus aureus, 8810, time 16 hrs; how it was run: as §1
[17] = tested on: Staphylococcus aureus; assay: Antibacterial activity against NorA deleted Staphylococcus aureus incubated for 16 hrs by broth microdilution method; assay type: functional, organism-based; details: for IC50: 16 h; for MIC: time 16 hrs; how it was run: as §1
[18] = tested on: Acinetobacter baumannii; assay: Antibacterial activity against Acinetobacter baumannii ATCC 17978 incubated for 16 hrs by broth microdilution method; assay type: functional, organism-based; details: for IC50: ATCC 17978, 16 h; for MIC: ATCC 17978, time 16 hrs
[19] = tested on: Saccharomyces cerevisiae; assay: Antifungal activity against Saccharomyces cerevisiae incubated for 16 hrs by broth microdilution method; assay type: functional
[20] = tested on: Staphylococcus aureus; assay: Antibacterial activity against Staphylococcus aureus assessed as zone of inhibition incubated for 18 hrs by spot on lawn assay; assay type: functional, organism-based
How it was run: (§2)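 Overnight LB cultures diluted to OD600 0.01 in 0.7% LB top agar, overlaid on 1.5% LB agar; 5 mg mL−1 aqueous compound spotted at 35, 25, 10 and 5 μg with 1:1 water/methanol vehicle spot; 37 °C, 18 h; inhibition zone diameter measured by ruler.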

[21] = tested on: Staphylococcus aureus; assay: Antibacterial activity against methicillin resistant Staphylococcus aureus assessed as zone of inhibition incubated for 18 hrs by spot on lawn assay; assay type: functional, organism-based
How it was run: (§3)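 Spot-on-lawn assay. Plates of 1.5% agar in LB were overlaid with 0.7% LB agar seeded with overnight culture at 0.01 OD600. Aqueous 5 mg mL−1 solutions were spotted at 35, 25, 10 and 5 μg, with a 1:1 water/methanol vehicle spot. After 18 h at 37 °C, inhibition zone diameters were measured with a ruler.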

[22] = tested on: Enterococcus faecalis; assay: Antibacterial activity against Enterococcus faecalis ATCC 29212 assessed as zone of inhibition incubated for 18 hrs by spot on lawn assay; assay type: functional, organism-based; how it was run: as §2
[23] = tested on: Staphylococcus aureus; assay: Antibacterial activity against NorA deleted Staphylococcus aureus assessed as zone of inhibition incubated for 18 hrs by spot on lawn assay; assay type: functional, organism-based; how it was run: as §2
[24] = tested on: Enterococcus; assay: Antibacterial activity against vancomycin-resistant Enterococcus assessed as zone of inhibition incubated for 18 hrs by spot on lawn assay; assay type: functional, organism-based; how it was run: as §3
[25] = tested on: Candida albicans; assay: Antifungal activity against Candida albicans assessed as zone of inhibition incubated for 18 hrs by spot on lawn assay; assay type: functional, organism-based; how it was run: as §2

CCCCCCOC(=O)[C@H]1O[C@@H](n2ccc(N)nc2=O)C=C[C@@H]1NC(=O)C[C@@H](N)CCN(C)C(=N)N
selectivity ratio [1]: 0.3
selectivity ratio [2]: 0.3
IC50 [3]: 67.1 µg/mL (≈ 132 µM)
MIC [3]: 128 µg/mL (≈ 253 µM)
IC50 [4]: 77.2 µg/mL (≈ 152 µM)
MIC [4]: > 128 µg/mL
selectivity ratio [5]: 0.1
selectivity ratio [6]: 1.6
MIC [7]: > 32 µg/mL
CC50 at 24 h [8]: 18.4 µg/mL (≈ 36.3 µM)
IC50 [9]: 43.2 µg/mL (≈ 85.3 µM)
MIC [9]: 128 µg/mL (≈ 253 µM)
selectivity ratio [10]: 0.2
IC50 [11]: 140 µg/mL (≈ 276 µM)
MIC [11]: 256 µg/mL (≈ 505 µM)
selectivity ratio [12]: 1
selectivity ratio [13]: 0.4
selectivity ratio [14]: 0.7
IC50 [15]: 11.4 µg/mL (≈ 22.5 µM)
MIC [15]: 16 µg/mL (≈ 31.6 µM)
IC50 [16]: 27.1 µg/mL (≈ 53.5 µM)
MIC [16]: 64 µg/mL (≈ 126 µM)
IC50 [17]: 18 µg/mL (≈ 35.5 µM)
MIC [17]: 32 µg/mL (≈ 63.2 µM)
IC50 [18]: 52.4 µg/mL (≈ 103 µM)
MIC [18]: 128 µg/mL (≈ 253 µM)
MIC [19]: 16 µg/mL (≈ 31.6 µM)

CN(CC[C@H](N)CC(=O)N[C@H]1C=C[C@H](n2ccc(N)nc2=O)O[C@@H]1C(=O)OCc1ccccc1)C(=N)N
selectivity ratio [1]: 0.2
selectivity ratio [2]: 0.3
IC50 [3]: 58.8 µg/mL (≈ 115 µM)
MIC [3]: > 128 µg/mL
IC50 [4]: 89.3 µg/mL (≈ 174 µM)
MIC [4]: > 128 µg/mL
selectivity ratio [5]: < 0.3
selectivity ratio [6]: 1.2
MIC [7]: > 128 µg/mL
CC50 at 24 h [8]: 17.4 µg/mL (≈ 33.9 µM)
IC50 [9]: 23.3 µg/mL (≈ 45.5 µM)
MIC [9]: 32 µg/mL (≈ 62.4 µM)
selectivity ratio [10]: 0.2
IC50 [11]: > 64 µg/mL
MIC [11]: 128 µg/mL (≈ 250 µM)
selectivity ratio [12]: 0.4
selectivity ratio [13]: 0.7
selectivity ratio [14]: 0.5
IC50 [15]: 14.6 µg/mL (≈ 28.5 µM)
MIC [15]: 16 µg/mL (≈ 31.2 µM)
IC50 [16]: 33 µg/mL (≈ 64.4 µM)
MIC [16]: 128 µg/mL (≈ 250 µM)
IC50 [17]: 46.6 µg/mL (≈ 90.9 µM)
MIC [17]: 128 µg/mL (≈ 250 µM)
IC50 [18]: 85.1 µg/mL (≈ 166 µM)
MIC [18]: > 128 µg/mL
MIC [19]: 128 µg/mL (≈ 250 µM)

CCOC(=O)[C@H]1O[C@@H](n2ccc(N)nc2=O)C=C[C@@H]1NC(=O)C[C@@H](N)CCN(C)C(=N)N.Cl.Cl.Cl
Activity [20]: Active
selectivity ratio [1]: 0.3
selectivity ratio [2]: 0.1
IC50 [3]: 73.9 µg/mL
MIC [3]: > 128 µg/mL
Activity [21]: Active
IC50 [4]: 67 µg/mL
MIC [4]: > 128 µg/mL
Activity [22]: Active
selectivity ratio [5]: 0.3
Activity [23]: Active
selectivity ratio [6]: 0.9
MIC [7]: > 256 µg/mL
CC50 at 24 h [8]: 8.9 µg/mL
IC50 [9]: 17 µg/mL
MIC [9]: 32 µg/mL
selectivity ratio [10]: 0.1
IC50 [11]: 34.4 µg/mL
MIC [11]: 64 µg/mL
selectivity ratio [12]: 0.4
selectivity ratio [13]: 0.5
selectivity ratio [14]: 0.8
Activity [24]: Active
IC50 [15]: 9.9 µg/mL
MIC [15]: 16 µg/mL
IC50 [16]: 11.6 µg/mL
MIC [16]: 32 µg/mL
IC50 [17]: 20 µg/mL
MIC [17]: 32 µg/mL
IC50 [18]: 30.4 µg/mL
MIC [18]: 64 µg/mL
Activity [25]: inactive
MIC [19]: 32 µg/mL

CCCOC(=O)[C@H]1O[C@@H](n2ccc(N)nc2=O)C=C[C@@H]1NC(=O)C[C@@H](N)CCN(C)C(=N)N
Activity [20]: Active
selectivity ratio [1]: 0.2
selectivity ratio [2]: 0.2
IC50 [3]: 60.1 µg/mL (≈ 129 µM)
MIC [3]: 128 µg/mL (≈ 276 µM)
Activity [21]: Active
IC50 [4]: 61.6 µg/mL (≈ 133 µM)
MIC [4]: > 128 µg/mL
Activity [22]: Active
selectivity ratio [5]: 0.4
Activity [23]: Active
selectivity ratio [6]: 1
MIC [7]: > 256 µg/mL
CC50 at 24 h [8]: 10.2 µg/mL (≈ 22 µM)
IC50 [9]: 15.8 µg/mL (≈ 34 µM)
MIC [9]: 32 µg/mL (≈ 68.9 µM)
selectivity ratio [10]: 0.2
IC50 [11]: 23.6 µg/mL (≈ 50.8 µM)
MIC [11]: 128 µg/mL (≈ 276 µM)
selectivity ratio [12]: 0.5
selectivity ratio [13]: 0.6
selectivity ratio [14]: 0.7
Activity [24]: Active
IC50 [15]: 10.5 µg/mL (≈ 22.6 µM)
MIC [15]: 16 µg/mL (≈ 34.4 µM)
IC50 [16]: 14.5 µg/mL (≈ 31.2 µM)
MIC [16]: 32 µg/mL (≈ 68.9 µM)
IC50 [17]: 20.6 µg/mL (≈ 44.3 µM)
MIC [17]: 32 µg/mL (≈ 68.9 µM)
IC50 [18]: 42.3 µg/mL (≈ 91.1 µM)
MIC [18]: 128 µg/mL (≈ 276 µM)
Activity [25]: inactive
MIC [19]: 32 µg/mL (≈ 68.9 µM)
